In ChEMBL document CHEMBL1141957, “Screening of electrophilic compounds yields an aziridinyl peptide as new active-site directed SARS-CoV main protease inhibitor” (Bioorg Med Chem Lett, 2005):
pKi: −log10 of the molar value.

How the values were obtained:
[1] = target: Replicase polyprotein 1a (Severe acute respiratory syndrome-related coronavirus) (UniProt P0C6U8); assay: Inhibition of Mpro in SARS-CoV at 100 uM in FRET-based assay
Procedure, shortened: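 Fluorimetric read-out: SARS-CoV Mpro cleavage of a FRET-pair-labeled peptide substrate. Percent inhibition reported as the mean of at least 2 independent assays.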

[2] = target: Replicase polyprotein 1a (Severe acute respiratory syndrome-related coronavirus) (UniProt P0C6U8); assay: Inhibition of Mpro in SARS-CoV at 100uM
[3] = target: Replicase polyprotein 1a (Severe acute respiratory syndrome-related coronavirus) (UniProt P0C6U8); assay: Inhibition of Mpro in SARS-CoV at 100 uM in HPLC assay
Procathepsin L = Procathepsin L (Homo sapiens, UniProt P07711); assay: Inhibitory activity against cathepsin L
Procathepsin L, sequence (P07711 whole entry): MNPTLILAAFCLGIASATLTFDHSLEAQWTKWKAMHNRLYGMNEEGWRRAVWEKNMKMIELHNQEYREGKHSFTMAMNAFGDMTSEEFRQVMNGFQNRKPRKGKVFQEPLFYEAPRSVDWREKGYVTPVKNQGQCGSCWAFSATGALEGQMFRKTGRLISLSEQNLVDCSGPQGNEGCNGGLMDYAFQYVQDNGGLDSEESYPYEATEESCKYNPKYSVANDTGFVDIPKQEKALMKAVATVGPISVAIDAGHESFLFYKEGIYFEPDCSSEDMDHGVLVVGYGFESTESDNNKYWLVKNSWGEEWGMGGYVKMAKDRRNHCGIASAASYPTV

Structure (SMILES)	inhibition [1]	inhibition [2]	further results
CC1C(C(=O)N[C@@H](Cc2ccccc2)C(=O)OCc2ccccc2)N1Cc1ccccc1 (stereo partly specified)	34%		
COC(=O)C1CN1[C@H](C(=O)OCc1ccccc1)C(C)C (stereo partly specified)	20%		
C[C@H]1O[C@H]1C(=O)N[C@H](Cc1ccccc1)C(=O)OCc1ccccc1		< 10%	
COC(=O)C1(C(=O)OC)NC1C (stereo unspecified)		< 10%	
C[C@@H]1O[C@@H]1C(=O)N[C@H](Cc1ccccc1)C(=O)OCc1ccccc1		< 10%	
COC(=O)C1C(c2ccccc2)N1Cc1ccccc1 (stereo unspecified)		< 10%	
C[C@H]1O[C@H]1C(=O)N[C@@H](Cc1ccccc1)C(=O)OCc1ccccc1	15%		
COC(=O)C1CN1[C@H](C(=O)OC)C(C)C (stereo partly specified)	30%		
COC(=O)C1CN1CCCC[C@H](NC(=O)OCc1ccccc1)C(=O)OC (stereo partly specified)	48%		
CC[C@H](C)[C@@H](C(=O)OCc1ccccc1)N1CC1C(=O)OC (stereo partly specified)	30%		
C[C@@H]1O[C@@H]1C(=O)N[C@@H](Cc1ccccc1)C(=O)OCc1ccccc1	28%		
CCOC(=O)[C@H]1[C@H](C(=O)OCC)N1C(=O)[C@@H]1CCCN1C(=O)[C@H](CC(C)C)NC(=O)OC(C)(C)C	16%		
CCOC(=O)N1C(C)C1(C(=O)OC)C(=O)OC (stereo unspecified)		< 10%	
COC(=O)C1CN1[C@@H](CC(=O)OCc1ccccc1)C(=O)OCc1ccccc1 (stereo partly specified)	28%		
CCOC(=O)C1OC1C(=O)N[C@@H](Cc1ccccc1)C(=O)OCc1ccccc1 (stereo partly specified)	22%		
CCOC(=O)[C@H]1N[C@@H]1C(=O)NCC(=O)NCC(=O)OCc1ccccc1	54%		inhibition [3]: 75%
C[C@H]1O[C@H]1C(=O)O		< 10%	
COC(=O)C1CN1[C@@H](CC(C)C)C(=O)OCc1ccccc1 (stereo partly specified)	34%		
CC(C)[C@H](NC(=O)C1C(c2ccccc2)N1Cc1ccccc1)C(=O)OCc1ccccc1 (stereo partly specified)	22%		

Structure (SMILES)	inhibition [1]	inhibition [2]	further results
O=C(N[C@@H](Cc1ccccc1)C(=O)OCc1ccccc1)C1C(c2ccccc2)N1Cc1ccccc1 (stereo partly specified)	30%		
CC(C)(C)OC(=O)N[C@H](C(=O)N1[C@H](C(=O)OCc2ccccc2)[C@H]1C(=O)OCc1ccccc1)N1CCCCC1	29%		pKi (Procathepsin L): 5.19
COC(=O)CN1CC1C(=O)OC (stereo unspecified)	30%		
C[C@@H]1O[C@@H]1C(=O)N[C@H](Cc1ccccc1)C(=O)O		< 10%	
COC(=O)C1CN1CC(=O)OCc1ccccc1 (stereo unspecified)	26%		
CC(C)C[C@@H]1O[C@@H]1[C@H](Cc1ccccc1)NC(=O)OC(C)(C)C		< 10%	
C[C@H]1O[C@H]1C(=O)N[C@@H](Cc1ccccc1)C(=O)O		< 10%	
CCOC(=O)[C@H]1N[C@H]1C(=O)OCC		< 10%	
CCOC(=O)C1C(C)N1Cc1ccccc1 (stereo unspecified)		< 10%	
COC(=O)[C@H]1O[C@H]1C(=O)OC		< 10%	
CC(C)[C@H](NC(=O)[C@@H]1O[C@@H]1C)C(=O)OCc1ccccc1	10%		
COC(=O)CN1CC1C(=O)N[C@@H](Cc1ccccc1)C(=O)OC (stereo partly specified)		< 10%	
COC(=O)[C@H]1N[C@H]1C(=O)OC		< 10%	
C[C@H]1[C@@H](C(=O)N[C@@H](Cc2ccccc2)C(=O)OCc2ccccc2)N1Cc1ccccc1 (stereo partly specified)	24%		
COC(=O)C1CN1[C@@H](C)C(=O)OC (stereo partly specified)	39%		
CCOC(=O)[C@H]1[C@H](C(=O)OCC)N1C(=O)[C@@H](NC(=O)OC(C)(C)C)C(C(C)C)N1CCC1 (stereo partly specified)	16%		pKi (Procathepsin L): 5.32
COC(=O)C1CN1[C@@H](CCSC)C(=O)OC (stereo partly specified)	28%		
COC(=O)C1(C(=O)OC)C(C)N1C(=O)OC(C)(C)C (stereo unspecified)		< 10%	
CCOC(=O)[C@H]1N[C@@H]1C(=O)N[C@H](C(=O)OCc1ccccc1)[C@@H](C)CC		< 10%	
